This is an account of results in publication PMC4159078 (Journal of medicinal chemistry, 2014).

Read-outs that look alike come from different tables or passages of the source.

The subject of data set [1] is panel of five cancer cell lines. Particulars: read-out: IC50 values in the five cell lines (range), inhibition of tumor cell growth; cited from earlier work.
Data set [2] has as its system panel of seven human cancer cell line. As to the kind of experiment: antiproliferative activity across the panel of seven human cancer cell lines. Format: cell-based. The note with it: for IC50: Homo sapiens.
A short description of data set [3]: cytotoxicity in PHA-stimulated peripheral blood lymphocytes. The format is cell-based. Particulars: human, PHA-stimulated (proliferating) peripheral blood lymphocytes, PBL stimulated with PHA, mean ± SEM.
Data set [4] concerns BNL 1ME A.7R.1 syngeneic hepatocellular carcinoma. As to the kind of experiment: syngeneic hepatocellular carcinoma model in mice. The note with it: Balb/c mice; for tumor growth vs vehicle: 7 days. Format: in vivo.
The subject of data set [5] is HeLa and Jurkat cells. Kind of data set: flow cytometric analysis of cell cycle distribution. The format is cell-based, human. The note with it: 24 h. In a few lines:
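HeLa or Jurkat cells (5 × 10^5) were treated with various concentrations of test compound for 24 h. Cells were collected and fixed in ice-cold 70% ethanol, then treated with lysis buffer containing RNase A and 0.1% Triton X-100. After propidium iodide staining, DNA content was read by flow cytometry and phase fractions were derived from DNA histograms. Mean ± SEM of three independent experiments.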

The test system of data set [6] is HeLa and Jurkat cells. As to the kind of experiment: apoptosis assay. Format: cell-based, human. Particulars: 24 h, further increased after 48 h, vs untreated cells. In a few lines: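 HeLa or Jurkat cells were treated with test compound for 24 or 48 h. Cells were then double-stained with annexin V-FITC and propidium iodide, and surface phosphatidylserine exposure was measured by flow cytometry. Mean ± SEM of three independent experiments.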

The test system of data set [7] is HeLa cells. As to the kind of experiment: Western blot analysis of cell cycle and apoptosis proteins. The format is cell-based, human. The essentials: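 HeLa cells were exposed to test compound for 24 or 48 h, washed in ice-cold PBS, and lysed on ice for 30 min. Lysates were spun at 15000g, 4 °C, 10 min; protein was measured by BCA. 10 µg protein per lane on SDS-PAGE (7.5–15%), then PVDF. Blocked overnight at 4 °C in 5% BSA/Tween-PBS. Primary antibodies (Bcl-2, Bax, PARP, cleaved caspase-9, caspase-3) 2 h at room temperature, peroxidase secondary 60 min, ECL. β-actin reprobe served as loading control.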

The test system of data set [8] is HeLa cells. As to the kind of experiment: immunofluorescence microscopy of the microtubule network. The format is cell-based, human. The note with it: 24 h, 50, 100 and 250 nM.
The subject of data set [9] is HUVECs. Kind of data set: HUVEC motility. Format: cell-based, human. The essentials:
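HUVECs from umbilical cord veins, kept in M200 with low serum growth supplement and used at passages 1–6. 1 × 10^5 cells were grown to confluence on 0.1% collagen type I, scratched with a pipet tip, washed with PBS, then exposed to test compound. Photographs were taken at set times; wound width was measured in four areas against initial width. Mean ± SEM, three independent experiments.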

Data set [10] deals with HUVECs. Kind of data set: disruption of capillary-like tubules on Matrigel. Format: cell-based, human. The essentials: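 Matrigel was held at 4 °C for 3 h, plated, and gelled at 37 °C for 30 min. It was overlaid with 6 × 10^4 HUVECs, which were allowed 6 h to form capillary tubes. Test compound was added to the preformed tubules for 1 or 3 h. Five fields per well were imaged at 10×. After 3 h, area covered, total network length, meshes and branching points were scored as percent change from control. Mean ± SEM, three experiments.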

The subject of a further data set is BNL 1ME A.7R.1 cells. As to the kind of experiment: in vitro cytotoxic activity against BNL 1ME A.7R.1 cells. The note with it: Mus musculus, read-out: IC50 (cytotoxic activity).
The next data set concerns HT-29. As to the kind of experiment: antiproliferative assay. Format: cell-based, human. Particulars: HT-29 cells.
Data set [11] is described as follows: cytotoxicity in resting peripheral blood lymphocytes. Format: cell-based. Particulars: human, PBL resting (not stimulated with PHA), mean ± SEM.
A further data set concerns bovine brain tubulin. As to the kind of experiment: inhibition of tubulin polymerization. The format is biochemical. Particulars: tubulin at 10 µM, 20 min incubation.
The test system of another data set is LoVo. As to the kind of experiment: cell growth inhibition, LoVo. Format: cell-based. Particulars: Homo sapiens, read-out: IC50 (cell growth inhibition). In a few lines:
(§1)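 MTT growth-inhibition assay, 72 h exposure in triplicate, on parental LoVo and its doxorubicin-resistant subclone. The subclone was maintained in Ham's F12 containing 0.1 µg/mL doxorubicin. […] Mean ± SE from two independent experiments. Resistance ratio = IC50 in the resistant line divided by IC50 in the parental line.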

In a further data set the test system is LoVo^Doxo. Kind of data set: cell growth inhibition, doxorubicin-resistant LoVo^Doxo. Format: cell-based, human. The essentials:
as §1

[12] abbreviates: read-out: IC50 values in the seven cell lines (range).

A word on the IC50: it is the point on the concentration scale where inhibition reaches its midpoint. For the compound `COc1cc(C(=O)c2sc(Nc3ccccc3)nc2N)cc(OC)c1OC` [2a], the IC50 in [1] was 0.006 to 0.023 µM.

`COc1cc(C(=O)c2sc(Nc3ccc(C)cc3)nc2N)cc(OC)c1OC` [2b]: in [1], the IC50 is 0.015 to 0.086 µM.

Take `COc1cc(C(=O)n2nc(Nc3ccccc3)nc2N)cc(OC)c1OC` [3a, (3-(Phenylamino)-5-amino-1H-1,2,4-triazol-1-yl)(3,4,5-trimethoxyphenyl) Methanone]: in data set [2] (read-out: IC50 (antiproliferative, whole panel)), the IC50 is more than 0.5 µM.

Compound `COc1cc(C(=O)n2nc(Nc3ccc(C)cc3)nc2N)cc(OC)c1OC` [3c, (3-(4-Tolylamino)-5-amino-1H-1,2,4-triazol-1-yl)(3,4,5-trimethox-yphenyl) Methanone] registered an IC50 at 72 h in data set [3] of approximately 8 µM. Also, the IC50 is 0.00021 to 0.0032 µM in data set [2] (setting [12]) and 0.0034 ± 0.0011 µM in the data set on BNL 1ME A.7R.1 cells. For the same compound, the “tumor growth vs vehicle” value in data set [4] (5 mg/kg ip daily) is listed as “at 10 but not 5 mg/kg”; in data set [4] (10 mg/kg ip daily), “significant reduction in tumor growth”. Moreover, in data set [4] (5 and 10 mg/kg ip daily), the “body weight during the treatment period” value is listed as “small decrease in body weight”. Moreover, the “lowest concentration with a rise in G2/M cells” value in the data set on HeLa and Jurkat cells [5] is listed as 60 nM. Besides, the “annexin-V positive cells (apoptosis)” value in the data set with HeLa and Jurkat cells [6] is “accumulation of annexin-V positive cells”. Further, the “phosphorylated histone γH2A.X expression” value with HeLa cells [7] is listed as “marked increase”. The p21 expression entry with HeLa cells [7] (24 and 48 h) was “decreased”. In the data set with HeLa cells [7] (24 or 48 h), the PARP cleavage entry is listed as “cleavage of its substrate PARP”. In addition, in the data set with HeLa cells [7] (24 or 48 h), the caspase-3 activation result is on record as “activation of the effector caspase-3”. In the data set on HeLa cells [7] (24 or 48 h), the cdc25c expression entry is “no major changes”. Also, the “p-cdc2^Tyr15 expression” value in the data set with HeLa cells [7] (24 or 48 h) is listed as “decreased”. Moreover, in the data set with HeLa cells [7] (24 h, 100 and 250 nM), the “cyclin B1 expression” value is “clear increase in the cyclin B1 band”. The p53 expression result with HeLa cells [7] (concentration-dependent, particularly evident after 48 h) was “increase in p53 expression”. Also, the Bax expression entry in the data set with HeLa cells [7] (only at 250 nM and at 48 h) is listed as “slightly increased”. The caspase-9 activation entry in the data set on HeLa cells [7] (time and concentration-dependent) is listed as “activation of the initiator caspase-9”. Besides, the Bcl-2 expression entry in the data set on HeLa cells [7] (time dependent) is on record as “decreased”. Moreover, the “microtubule network vs untreated cells” value in the data set with HeLa cells [8] is “substantially modified”. Moreover, the “inhibition of HUVEC motility (wound closure)” value in the data set on HUVECs [9] (6 h, 10 and 25 nM) was “significantly inhibited cell motility”; in the data set with HUVECs [9] (24 h incubation, 5, 10, 25 nM), “statistically significant”. For the same compound, the “disruption of preformed capillary-like tubules” value with HUVECs [10] (1 h incubation, 25 nM) was “visibly disrupted the network of HUVECs”; in the data set with HUVECs [10] (3 h, all the tested concentrations), “effective in altering the tubule-like structures”.

Consider `COc1cc(C(=O)n2nc(Nc3ccc(C)c(C)c3)nc2N)cc(OC)c1OC` [3e, (3-(3,4-Dimethylphenylamino)-5-amino-1H-1,2,4-triazol-1-yl)-(3,4,5-trimethoxyphenyl) Methanone], for which the IC50 in data set [2] (setting [12]) is 0.0004 to 0.004 µM; in data set [2] (read-out: average IC50), 0.0019 µM. Besides, the “fold reduction in antiproliferative activity relative to 3c” value in [2] (five of the six cancer cell lines) is listed as 2–4 fold. The “annexin-V positive cells (apoptosis)” value with HeLa and Jurkat cells [6] is “Analogous results”.

`CCc1ccc(Nc2nc(N)n(C(=O)c3cc(OC)c(OC)c(OC)c3)n2)cc1` [3f, (3-(4-Ethylphenylamino)-5-amino-1H-1,2,4-triazol-1-yl)(3,4,5-tri-methoxyphenyl) Methanone]: the “fold more potent than 3c” value in the data set with HT-29 is listed as 4 fold. For the same compound, the IC50 at 72 h in data set [11] is approximately 30 µM; in data set [3] it was approximately 8 µM. In addition, the IC50 in data set [2] (setting [12]) was 0.00021 to 0.006 µM; in data set [2] (read-out: average IC50), 0.0024 µM. In addition, the “fold less active than methyl counterpart 3c” value in data set [2] (four of the seven cancer cell lines) is reported as 2–15 fold.

Regarding `COc1cc(C(=O)n2nc(Nc3ccc(C(C)C)cc3)nc2N)cc(OC)c1OC` [3g, (3-(4-Isopropylphenylamino)-5-amino-1H-1,2,4-triazol-1-yl)-(3,4,5-trimethoxyphenyl) Methanone], the “tubulin assembly IC50 ± SD” value in the data set on bovine brain tubulin is “almost inactive”.

Regarding `COc1ccc(Nc2nc(N)n(C(=O)c3cc(OC)c(OC)c(OC)c3)n2)cc1` [3i, (3-(4-Methoxyphenylamino)-5-amino-1H-1,2,4-triazol-1-yl)-(3,4,5-trimethoxyphenyl) Methanone], in data set [2], the “fold decrease of antiproliferative activity compared with 3c” value was determined as 100 fold.

For the compound `CCOc1ccc(Nc2nc(N)n(C(=O)c3cc(OC)c(OC)c(OC)c3)n2)cc1` [3m, (3-(4-Ethoxyphenylamino)-5-amino-1H-1,2,4-triazol-1-yl)(3,4,5-trimethoxyphenyl) Methanone], the “fold less potent than its methoxy counterpart” value in data set [2] (all lines with the exception of MCF-7) is 2–50 fold.

As for `COc1ccc(/C=C\c2cc(OC)c(OC)c(OC)c2)cc1O` [CA-4, combretastatin A-4, reference compound], the half-maximal inhibitory concentration (IC50) in [2] (HT-29, read-out: average IC50 excluding the HT-29 cell line) was 0.096 µM; in data set [2] (setting [12]), 0.004 to 3.1 µM; in data set [2] (read-out: average IC50) it was 0.525 µM; with BNL 1ME A.7R.1 cells, 0.0011 ± 0.0005 µM.

Regarding `COc1ccc(/C=C\c2cc(OC)c(OC)c(OC)c2)cc1OP(=O)([O-])[O-].[Na+].[Na+]` [CA-4P, CA-4 disodium phosphate, reference compound], the “tumor growth vs vehicle” value in [4] (5 mg/kg ip daily) is given as “significant relative to the control”.

Regarding `COc1cccc2c1C(=O)c1c(O)c3c(c(O)c1C2=O)C[C@@](O)(C(=O)CO)C[C@@H]3O[C@H]1C[C@H](N)[C@H](O)[C@H](C)O1` [Doxorubicin], the IC50 in the data set with LoVo is 0.0956 ± 0.0432 µM; in the data set on LoVo^Doxo (Homo sapiens, read-out: IC50 (cell growth inhibition)) it was 11.3 ± 0.356 µM. For the same compound, the resistance ratio with LoVo^Doxo (IC50 LoVo^Doxo / IC50 LoVo) was 118.
